Molecules are shown by their SMILES. pIC50, pKi: −log10 of the molar value. The source made the active and inactive calls. The rule behind the calls is not given here. Some results are limits rather than exact numbers.

The term pKi denotes the negative decadic logarithm of the Ki, by convention in mol/L. Read a high pKi as a low Ki. What is called pIC50 is the IC50 on a negative log10 scale, so that one unit is a factor of ten.

The target of assay [1] is T1, Induced myeloid leukemia cell differentiation protein Mcl-1 (Homo sapiens, UniProt Q07820). Kind of assay: Displacement of Flu-BID/FAM-BID from His-tagged MCL1 (171 to 327) (unknown origin) expressed in Escherichia coli BL21(DE3) after 3 hrs by fluorescence polarization assay. On the technique in general: Fluorescence polarisation rises when a labelled molecule tumbles more slowly, as on binding a larger partner.
T1 sequence (Q07820 whole entry): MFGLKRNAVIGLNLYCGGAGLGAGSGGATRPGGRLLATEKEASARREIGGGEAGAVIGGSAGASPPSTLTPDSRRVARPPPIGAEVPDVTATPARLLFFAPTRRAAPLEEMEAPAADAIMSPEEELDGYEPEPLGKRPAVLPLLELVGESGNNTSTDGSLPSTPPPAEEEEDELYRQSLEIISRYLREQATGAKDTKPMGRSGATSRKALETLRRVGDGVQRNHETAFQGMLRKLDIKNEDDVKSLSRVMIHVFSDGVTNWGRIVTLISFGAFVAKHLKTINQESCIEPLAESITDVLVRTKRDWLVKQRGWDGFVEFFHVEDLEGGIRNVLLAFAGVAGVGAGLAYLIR

Assay [2] relates to HL-60. Kind of assay: Cytotoxicity against human HL60 cells assessed as intracellular ATP level after 3 days by CellTiterGlo assay. The assay is classed as functional, cell-based. Put shortly: (§1)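 Cells in RPMI 1640 with 10% FBS, plated at 0.5 × 10^6 cells/well and exposed to a range of compound concentrations for 3 days. Viability is read as intracellular ATP by CellTiter-Glo luminescence. Growth is expressed as percent of DMSO-treated cells, and IC50 is obtained by nonlinear regression.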
For orientation: Cellular ATP, detected with luciferase, serves as a proxy for viable cell number.

Assay [3] deals with MV4-11. The assay is described as follows: Cytotoxicity against human MV4-11 cells assessed as intracellular ATP level after 3 days by CellTiterGlo assay. Type of assay: functional, cell-based. An outline of the steps: as §1
The subject of assay [4] is K562. Kind of assay: Cytotoxicity against human K562 cells assessed as intracellular ATP level after 3 days by CellTiterGlo assay. The assay is classed as functional, cell-based. An outline of the steps:
as §1

The test system of assay [5] is HL-60. The assay is described as follows: Induction of apoptosis in human HL60 cells after 20 hrs by annexin V-FITC and propidium iodide staining-based flow cytometric analysis. The assay is classed as functional, cell-based. Put shortly: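 HL-60 cells at 0.5 × 10^6 cells/well were exposed to compounds at several concentrations for 20 h, then washed in PBS and stained with annexin-V FITC plus PI. Flow cytometry was run within 1 h. Annexin+/PI− counts as early apoptosis and double positive as late. Some runs included a 1 h pretreatment with 100 μM Z-VAD-FMK.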
(A flow cytometer gives signals particle by particle.)

For assay [6], the target named is Bcl-2-like protein 1 (Homo sapiens, UniProt Q07817). The assay is described as follows: Displacement of Flu-BID/FAM-BID from His-tagged BCLX-L (1 to 209) (unknown origin) expressed in Escherichia coli BL21(DE3) after 3 hrs by fluorescence polarization assay.
Bcl-2-like protein 1, sequence (Q07817 whole entry): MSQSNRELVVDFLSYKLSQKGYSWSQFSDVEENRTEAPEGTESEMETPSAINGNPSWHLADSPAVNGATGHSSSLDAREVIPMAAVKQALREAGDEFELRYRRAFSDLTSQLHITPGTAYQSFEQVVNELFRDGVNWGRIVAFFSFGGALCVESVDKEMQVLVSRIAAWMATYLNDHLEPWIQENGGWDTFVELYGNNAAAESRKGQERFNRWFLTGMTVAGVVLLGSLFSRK
Assay [7] is filed under the species Homo sapiens. Kind of assay: Selectivity ratio of Ki for His-tagged BCL2 (1 to 202) (unknown origin) to Ki for His-tagged MCL1 (171 to 327) (unknown origin). Put shortly:
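Buffer 100 mM potassium phosphate pH 7.5 with bovine gamma globulin, azide and 0.01% Triton X-100; 3 h at room temperature. IC50 fitted, then converted to Ki.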

Assay [8] concerns the target T1, Induced myeloid leukemia cell differentiation protein Mcl-1. The assay is described as follows: Binding affinity to His-tagged MCL1 (171 to 327) (unknown origin) expressed in Escherichia coli BL21(DE3) assessed as inhibition of MCL1-N-terminal biotin-labeled BIM BH3 peptide interaction after 30 mins by surface plasmon resonance analysis.
The target in assay [9] is T2, Apoptosis regulator Bcl-2 (Homo sapiens, UniProt P10415). The assay is described as follows: Displacement of Flu-BID/FAM-BID from His-tagged BCL2 (1 to 202) (unknown origin) expressed in Escherichia coli BL21(DE3) after 3 hrs by fluorescence polarization assay.
T2 sequence (P10415 whole entry): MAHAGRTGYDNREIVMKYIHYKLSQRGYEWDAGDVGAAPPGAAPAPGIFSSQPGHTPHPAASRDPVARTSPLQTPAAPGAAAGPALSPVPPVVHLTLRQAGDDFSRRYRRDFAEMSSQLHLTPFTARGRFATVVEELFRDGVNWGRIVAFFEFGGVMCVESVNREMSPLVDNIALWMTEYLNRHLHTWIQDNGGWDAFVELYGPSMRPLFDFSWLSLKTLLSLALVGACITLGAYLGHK
Assay [10] has as its target T2, Apoptosis regulator Bcl-2. The assay is described as follows: Inhibition of BCL2 (unknown origin) overexpressed in E-mu-myc transgenic mouse lymphoma cells assessed as induction of cell death after 15 to 18 hrs by flow cytometric analysis. Type of assay: cell-based. Put shortly:
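Eμ-myc transgenic mouse lymphoma cells retrovirally transduced to overexpress Mcl-1 or Bcl-2, seeded at 0.5 × 10^6 cells/well. Cells were treated at varying concentrations for 15–18 h and stained with violet LIVE/DEAD fixable dead-cell dye. Percent stained (dead) cells was measured by flow cytometry. Means ± SEM from 3–7 independent experiments.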

In assay [1], `O=S(=O)(Nc1cc(SCc2nnn[nH]2)c(O)c2ccccc12)c1ccc(Oc2ccccc2)cc1` had a pKi of 6.68. Also, the Activity result in assay [2], in assay [3], in assay [4] and in assay [5] was “Dose-dependent effect” throughout.
In [6], `COc1c(I)cc(C=O)c2ccccc12` had a pKi of less than 4.82. The Ratio Ki in [7] was determined as 16.
`COc1c(SCC(N)=O)cc(NS(=O)(=O)c2ccc(Br)cc2)c2ccccc12` showed a pKi in [1] of less than 4.57. The pIC50 in assay [8] is less than 4.00.
As to `O=C(O)CCSc1cc(NS(=O)(=O)c2ccc3ccccc3c2)c2ccccc2c1O`, the pIC50 in assay [8] is 5.30.
On to `O=C(O)CSc1cc(NS(=O)(=O)N2CCN(c3ccccc3)CC2)c2ccccc2c1O`, for which, in assay [1], the pKi was 5.65. Besides, the pIC50 in [8] is 4.79.
Regarding `O=C(O)CSc1cc(NS(=O)(=O)c2cccc(Br)c2)c2ccccc2c1O`, in [8], the pIC50 was 5.01.
In the case of `CC(C)c1ccc(S(=O)(=O)Nc2cc(SCC(=O)O)c(O)c3ccccc23)cc1`, the pIC50 in assay [8] was 5.40.
`O=C(O)CSc1cc(NS(=O)(=O)c2ccc(Cl)cc2)c2ccccc2c1O`: the pIC50 in assay [8] is 5.57.
With `O=C(O)CSc1cc(CNS(=O)(=O)c2ccccc2)c2ccccc2c1O`, the pKi in [1] was 4.19. Besides, in [8], the pIC50 is 4.52.
The molecule `O=C(O)CSc1cc(NC(=O)Cc2ccccc2)c2ccccc2c1O` gave a pKi in assay [1] of 4.23. In addition, the negative-log IC50 (pIC50) in assay [8] was 4.20.
As for `O=C(O)CSc1cc(NS(=O)(=O)c2ccccc2)c2ccccc2c1O`, the pIC50 in assay [8] is 4.90.
`CCCCSc1cc(NS(=O)(=O)c2ccc(Br)cc2)c2ccccc2c1O`: the pKi in [1] was less than 4.57.
In assay [1], `O=C(O)CCSc1cc(NS(=O)(=O)c2cccc3ccccc23)c2ccccc2c1O` showed a pKi of less than 4.57. Further, the pIC50 in assay [8] was 4.19.
`CC(C)(C)c1ccc(S(=O)(=O)Nc2cc(SCC(=O)O)c(O)c3ccccc23)cc1`: the pIC50 in [8] is 5.06.
On to `O=C(O)CSc1cc(NS(=O)(=O)c2cccc(-c3ccccc3)c2)c2ccccc2c1O`, for which, in [8], the pIC50 was 5.64. Also, the pKi is 5.11 in assay [9] and 4.82 in assay [6]. The Activity entry in assay [2], in assay [3] and in [4] was “Dose-dependent effect” each time.
For `COc1c(CCCCO)cc(NS(=O)(=O)c2ccc(Br)cc2)c2ccccc12`, the pKi in [1] is less than 4.57. Moreover, the pIC50 in assay [8] was less than 4.00.
Take `O=C(O)CSc1cc(NC(=O)c2ccc(Br)cc2)c2ccccc2c1O`: in assay [8], the pIC50 was 4.35.
`CS(=O)(=O)Nc1cc(SCC(=O)O)c(O)c2ccccc12` gave a pKi in assay [1] of 4.13. For the same molecule, the pIC50 in assay [8] is less than 4.00.
`O=C(O)CSc1cc(NS(=O)(=O)c2ccccc2Br)c2ccccc2c1O`: in assay [8], the pIC50 was 5.21.
With `O=S(=O)(Nc1cc(CCCCO)c(O)c2ccccc12)c1ccc(Br)cc1`, the pIC50 in assay [8] is 4.71.
In [1], `COc1ccc(S(=O)(=O)Nc2cc(SCC(=O)O)c(O)c3ccccc23)cc1` had a pKi of 5.03. In addition, in [8], the pIC50 was 5.14.
Consider `O=C(O)CSc1cc(NS(=O)(=O)c2ccc(Oc3ccc(F)cc3)cc2)c2ccccc2c1O`, for which, in assay [1], the pKi is 6.54. Further, the pIC50 in [8] is 6.05.
Consider `O=C(O)CSc1cc(NS(=O)(=O)c2ccccc2-c2ccccc2)c2ccccc2c1O`, for which the pIC50 in [8] was 5.00. Also, the pKi was 4.62 in assay [9] and 4.32 in assay [6].
For the molecule `COc1c(SCC(=O)O)cc(NS(=O)(=O)c2cccc(-c3ccccc3)c2)c2ccccc12`, in [1], the pKi is 4.62. In [8], the pIC50 is 4.23.
Regarding `O=C(O)CSc1cc(NS(=O)(=O)Cc2ccc(Cl)cc2)c2ccccc2c1O`, the pIC50 in [8] is 5.02.
`COC(=O)CSc1cc(NS(=O)(=O)c2ccc(Br)cc2)c2ccccc2c1OC`: the pKi in [1] was less than 4.57. Moreover, the pIC50 is less than 4.00 in [8]; less than 4.30 in assay [2] (HL-60, 72 h); less than 4.30 in assay [3] (MV4-11, 72 h); less than 4.30 in [4] (K562, 72 h). Moreover, the inhibition result in [10] is “inactive”. Also, the Activity result in assay [2], in [3] and in assay [4] was “Dose-dependent effect” throughout.
In assay [1], `CC(=O)Oc1c(SCC(=O)O)cc(NS(=O)(=O)c2ccc(Br)cc2)c2ccccc12` gave a pKi of 4.47. In addition, the pIC50 in assay [8] is 4.57.
Turning to `O=C(O)CSc1cc(NS(=O)(=O)c2ccc(-c3ccccc3)cc2)c2ccccc2c1O`, in [8], the pIC50 is 5.69. The pKi in assay [9] was 5.05; in assay [6], 5.09. The Activity result in assay [2], in [3] and in assay [4] was “Dose-dependent effect” throughout.
As to `COC(=O)CSc1cc(NS(=O)(=O)c2ccc(Br)cc2)c2ccccc2c1O`, in [8], the pIC50 was 4.83. In addition, the Activity entry in assay [2], in [3] and in [4] was “Dose-dependent effect” in each case.
`O=S(=O)(Nc1cc(CCCO)c(O)c2ccccc12)c1ccc(Br)cc1` gave a pKi in [1] of 5.42. The pIC50 in assay [8] is 4.96.
The molecule `COc1c(SCC(=O)O)cc(NS(=O)(=O)c2ccc(-c3ccccc3)cc2)c2ccccc12` gave a pKi in assay [1] of 4.70. Besides, the pIC50 in [8] is less than 4.00.
In assay [1], `O=S(=O)(Nc1ccc(O)c2ccccc12)c1ccccc1` gave a pKi of less than 4.57.
`O=C(O)CSc1cc(NS(=O)(=O)c2ccc(Br)cc2)ccc1O`: in assay [1], the pKi is 3.55. In addition, the pIC50 in [8] was less than 4.00.
In the same order, the values of `O=C(O)CSc1cc(NS(=O)(=O)c2ccc(-c3ccc(F)cc3F)cc2)c2ccccc2c1O` are 6.62 and 6.04.
For the molecule `NC(=O)CSc1cc(NS(=O)(=O)c2ccc(Br)cc2)c2ccccc2c1O`, the pIC50 in [8] is 5.41.
For `O=C(O)CSc1cc(NS(=O)(=O)c2ccc(Br)cc2)c2ccccc2c1O`, the pIC50 in [8] was 5.62. Also, the pKi is 4.62 in assay [9] and 4.48 in [6]. The Activity result in [2], in [3] and in assay [4] was “Dose-dependent effect” each time.
For the molecule `CCc1ccc(S(=O)(=O)Nc2cc(SCC(=O)O)c(O)c3ccccc23)cc1`, the pIC50 in [8] is 5.06.
With `O=C(O)CSc1cc(NS(=O)(=O)c2cc3ccccc3s2)c2ccccc2c1O`, the pIC50 in assay [8] is 5.12.
Consider `O=C(O)CSc1cc(NS(=O)(=O)c2ccc(-c3ccc(Cl)cc3)cc2)c2ccccc2c1O`, for which the pIC50 in assay [8] was 6.06. Besides, the pKi in [9] was 5.21. The inhibition result in assay [10] was “inactive”. For the same molecule, the Activity entry in [2], in assay [3] and in assay [4] was “Dose-dependent effect” throughout.
Turning to `O=S(=O)(Nc1cc(SCc2nnn[nH]2)c(O)c2ccccc12)c1ccc(Br)cc1`, the pKi in [1] was 6.00. In addition, the pIC50 in [8] is 5.82. In addition, the Activity result in assay [2], in assay [3] and in assay [4] was “Dose-dependent effect” in each case.
Take `O=C(O)CSc1cc(NS(=O)(=O)c2ccc(F)cc2)c2ccccc2c1O`: in assay [8], the pIC50 was 5.30.
